Test results published in ChEMBL document CHEMBL1127519, “1,3-Diarylindan-2-carboxylic acids, potent and selective non-peptide endothelin receptor antagonists” (J Med Chem, 1994).
pKi: −log10 of the molar value.

How the values were obtained:
Endothelin-1 receptor [1] = molecular target: T1, Endothelin-1 receptor (Homo sapiens, UniProt P25101); experiment: Inhibition of [125I]ET1 binding to cloned human ET-A receptor
T1 sequence (P25101 whole entry): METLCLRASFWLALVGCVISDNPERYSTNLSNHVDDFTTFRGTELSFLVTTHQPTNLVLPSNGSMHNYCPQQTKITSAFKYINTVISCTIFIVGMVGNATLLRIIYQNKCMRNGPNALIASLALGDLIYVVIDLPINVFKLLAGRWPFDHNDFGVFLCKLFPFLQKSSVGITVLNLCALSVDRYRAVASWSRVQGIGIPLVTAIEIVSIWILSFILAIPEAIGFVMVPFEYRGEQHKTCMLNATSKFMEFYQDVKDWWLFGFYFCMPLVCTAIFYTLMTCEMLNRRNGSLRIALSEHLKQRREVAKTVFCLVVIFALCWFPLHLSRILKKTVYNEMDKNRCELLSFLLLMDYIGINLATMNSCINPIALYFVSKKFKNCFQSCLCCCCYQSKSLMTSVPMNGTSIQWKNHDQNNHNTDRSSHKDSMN
How it was run: (§1)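 Membranes from CHO cells stably expressing cloned human ET-A receptor (0.5 μg per tube) incubated with [125I]ET-1 (0.3 nM) alone or with increasing unlabeled ligand, 1 h at 30 °C. Bound and free separated by filtration and counted by γ-counter. Nonspecific binding 8-25%. Apparent Ki from competition curves, n ≥ 3.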

[2] = molecular target: T2, Endothelin receptor type B (Homo sapiens, UniProt P24530); experiment: Inhibition of [125I]ET1 binding to cloned human ET-B receptor
T2 sequence (P24530 whole entry): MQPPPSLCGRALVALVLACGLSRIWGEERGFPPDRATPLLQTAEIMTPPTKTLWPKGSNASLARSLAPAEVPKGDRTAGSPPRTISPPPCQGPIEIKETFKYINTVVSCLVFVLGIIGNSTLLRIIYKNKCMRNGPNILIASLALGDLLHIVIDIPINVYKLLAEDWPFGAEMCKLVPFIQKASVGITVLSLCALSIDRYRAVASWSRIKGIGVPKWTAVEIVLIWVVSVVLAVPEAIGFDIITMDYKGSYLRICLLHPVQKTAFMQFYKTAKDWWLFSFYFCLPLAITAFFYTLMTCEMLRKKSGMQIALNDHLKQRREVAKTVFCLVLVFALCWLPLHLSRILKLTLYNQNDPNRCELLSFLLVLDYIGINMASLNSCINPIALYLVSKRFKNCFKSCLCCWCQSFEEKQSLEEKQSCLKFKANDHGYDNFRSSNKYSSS
How it was run: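 Membranes from CHO cells stably expressing cloned human ET-B receptor (0.05 μg per tube) incubated with [125I]ET-1 (0.3 nM), without or with rising concentrations of unlabeled ligand, 30 °C for 1 h. Filtration separated bound from free, gamma counting. Nonspecific binding 2-5%. Apparent Ki derived from competition curves, n ≥ 3.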

Endothelin-1 receptor [3] = molecular target: T1, Endothelin-1 receptor; experiment: Inhibition of [125I]ET1 binding to cloned human Endothelin A receptor; how it was run: as §1

Compound | pKi (Endothelin-1 receptor [1]) | pKi [2] | pKi (Endothelin-1 receptor [3])
COc1ccc([C@@H]2c3ccccc3[C@H](c3ccc(OC)cc3)[C@H]2C(=O)O)cc1 | 6.37 | 5.61 | 
COc1ccc([C@@H]2c3cc(O)ccc3[C@H](c3ccc4c(c3)OCO4)[C@H]2C(=O)O)cc1 | 7.82 | 6.32 | 
COc1ccc([C@H]2c3ccccc3[C@@H](c3ccccc3)[C@@H]2C(=O)O)cc1 |  | < 4.52 | 5.25
COc1ccc([C@H]2c3ccccc3[C@@H](c3ccc4c(c3)OCO4)[C@@H]2C(=O)O)cc1 | 7.37 | 6.12 | 
O=C(O)[C@H]1[C@H](c2ccccc2)c2ccccc2[C@@H]1c1ccccc1 | 4.95 | < 4.52 | 
CCCOc1ccc2c(c1)[C@@H](c1ccc(OC)cc1OCC(=O)O)[C@H](C(=O)O)[C@H]2c1ccc2c(c1)OCO2 [SB-209670] | 9.37 | 7.83 | 
CCCOc1ccc2c(c1)[C@@H](c1ccc(OC)cc1)[C@H](C(=O)O)[C@H]2c1ccc2c(c1)OCO2 | 7.95 | 5.98 | 
